Assay results from ChEMBL document CHEMBL1145927 (J Med Chem, 2003).

Columns and labels:
[1] = target: T1, Prostaglandin G/H synthase 2 (Homo sapiens) (UniProt P35354); settings: at 1 µM
T1 sequence (whole entry): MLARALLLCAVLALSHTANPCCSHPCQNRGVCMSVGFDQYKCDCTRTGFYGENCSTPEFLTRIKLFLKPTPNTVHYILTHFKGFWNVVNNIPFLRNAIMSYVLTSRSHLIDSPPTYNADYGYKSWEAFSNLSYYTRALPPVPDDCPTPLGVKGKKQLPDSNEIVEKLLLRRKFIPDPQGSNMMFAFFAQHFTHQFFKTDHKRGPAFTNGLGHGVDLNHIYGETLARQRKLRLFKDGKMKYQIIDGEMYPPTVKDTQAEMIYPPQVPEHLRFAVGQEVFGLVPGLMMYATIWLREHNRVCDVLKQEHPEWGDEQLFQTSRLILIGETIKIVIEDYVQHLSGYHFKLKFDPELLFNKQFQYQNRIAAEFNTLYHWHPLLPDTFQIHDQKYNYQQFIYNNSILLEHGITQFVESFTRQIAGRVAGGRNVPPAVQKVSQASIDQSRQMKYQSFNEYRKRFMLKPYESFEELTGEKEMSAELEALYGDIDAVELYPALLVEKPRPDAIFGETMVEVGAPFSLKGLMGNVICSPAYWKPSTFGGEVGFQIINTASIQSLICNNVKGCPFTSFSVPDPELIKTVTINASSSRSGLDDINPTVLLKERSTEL

[2] = target: T2, Prostaglandin G/H synthase 1 (Homo sapiens, UniProt P23219); settings: at 100 µM
[3] = target: T1, Prostaglandin G/H synthase 2 (Homo sapiens); settings: at 10 µM
[4] = target: T2, Prostaglandin G/H synthase 1; assay: In vitro average percent Inhibition of Prostaglandin G/H synthase 1 (COX-1) at a concentration of 100 uM in human whole blood by human whole blood assay; format: tissue-based
[5] = target: T1, Prostaglandin G/H synthase 2 (Homo sapiens); settings: Blood; at 1 µM
[6] = target: T1, Prostaglandin G/H synthase 2 (Homo sapiens); settings: Blood; at 10 µM
[7] = target: T2, Prostaglandin G/H synthase 1; assay: In vitro average percent inhibition of human prostaglandin G/H synthase 1 (COX-1) at a concentration of 100 uM
Summary of the method: (§1)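 Supplied recombinant human COX-1 (5 units) preincubated 2 min at 25 °C in 0.1 M Tris-HCl pH 8.0 with 5 mM EDTA, 2 mM phenol and heme; compound or DMSO added, 20 min at 25 °C; started with 10 mM arachidonic acid stock, 2 min at 37 °C; stopped with HCl, SnCl2 reduction; prostaglandins by EIA; percent inhibition versus solvent control.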

[8] = target: T3, Prostaglandin G/H synthase 1 (Ovis aries) (UniProt P05979); assay: Compound was tested for in vitro inhibition of recombinant ovine Prostaglandin G/H synthase 1 (COX-1) at a concentration of 100 uM
T3 sequence (whole entry): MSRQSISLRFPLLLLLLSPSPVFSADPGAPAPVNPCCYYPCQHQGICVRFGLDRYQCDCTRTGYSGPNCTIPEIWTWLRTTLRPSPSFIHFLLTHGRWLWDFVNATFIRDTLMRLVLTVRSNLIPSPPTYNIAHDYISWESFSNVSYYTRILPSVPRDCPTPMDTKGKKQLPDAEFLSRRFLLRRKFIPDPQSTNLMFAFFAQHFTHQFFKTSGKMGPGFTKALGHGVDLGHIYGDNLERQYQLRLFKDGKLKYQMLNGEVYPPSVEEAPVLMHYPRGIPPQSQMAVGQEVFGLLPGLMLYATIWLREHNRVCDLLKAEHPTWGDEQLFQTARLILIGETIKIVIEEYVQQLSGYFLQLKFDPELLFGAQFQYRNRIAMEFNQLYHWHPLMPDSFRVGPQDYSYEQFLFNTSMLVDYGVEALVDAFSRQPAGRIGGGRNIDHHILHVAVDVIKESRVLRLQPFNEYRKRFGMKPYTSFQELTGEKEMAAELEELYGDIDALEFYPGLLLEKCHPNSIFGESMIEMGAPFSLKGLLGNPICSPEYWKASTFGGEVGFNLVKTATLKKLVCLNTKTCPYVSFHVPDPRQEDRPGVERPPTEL
Summary of the method: as §1, with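 “ovine” for “human”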

[9] = target: T2, Prostaglandin G/H synthase 1; assay: In vitro average percent Inhibition of Prostaglandin G/H synthase 1 (COX-1) at a concentration of 100 uM determined in human whole blood by human whole blood (HWB) assay; format: tissue-based
[10] = target: T1, Prostaglandin G/H synthase 2 (Homo sapiens); assay: In vitro average percent Inhibition of Prostaglandin G/H synthase 2 (COX-2) at a concentration of 10 uM determined by human whole blood (HWB) assay
Summary of the method: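 Heparinized whole blood from male or female donors free of aspirin/NSAIDs for 14 days, 1 mL aliquots pre-warmed 15 min at 37 °C, 5% CO2; compound in DMSO, duplicate wells; COX-2 induced by E. coli LPS added 4.5 h later, incubated 5 h; stopped on ice with 2 mM EGTA; plasma methanol-extracted, TXB2 by EIA; average of two donors.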

[11] = target: T4, Prostaglandin G/H synthase 2 (Homo sapiens, UniProt P35354); assay: Compound was tested for the inhibition of recombinant human Prostaglandin G/H synthase 2 (COX-2)
T4 sequence (P35354 whole entry): T1 sequence (whole entry)

[12] = target: T2, Prostaglandin G/H synthase 1; assay: Compound was tested for the inhibition of recombinant human Prostaglandin G/H synthase 1 (COX-1)

T2 sequence (P23219 whole entry): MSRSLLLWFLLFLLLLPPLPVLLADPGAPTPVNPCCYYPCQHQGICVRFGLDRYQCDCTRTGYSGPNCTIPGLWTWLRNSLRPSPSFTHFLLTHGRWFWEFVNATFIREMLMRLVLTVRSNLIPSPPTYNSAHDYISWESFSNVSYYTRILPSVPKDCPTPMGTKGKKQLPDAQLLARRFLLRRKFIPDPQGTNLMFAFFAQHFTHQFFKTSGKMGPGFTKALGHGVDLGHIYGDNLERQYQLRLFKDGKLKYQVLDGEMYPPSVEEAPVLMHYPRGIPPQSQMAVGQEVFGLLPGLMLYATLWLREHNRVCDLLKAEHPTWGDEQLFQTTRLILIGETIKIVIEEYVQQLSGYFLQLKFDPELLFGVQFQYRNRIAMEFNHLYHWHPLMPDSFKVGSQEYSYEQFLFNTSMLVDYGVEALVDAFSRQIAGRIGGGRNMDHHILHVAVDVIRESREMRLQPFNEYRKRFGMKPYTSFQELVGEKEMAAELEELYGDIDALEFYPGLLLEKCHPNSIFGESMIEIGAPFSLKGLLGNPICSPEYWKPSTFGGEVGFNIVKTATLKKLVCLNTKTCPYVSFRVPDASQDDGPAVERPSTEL

Row | SMILES | inhibition [1] [%] | inhibition [2] [%] | inhibition [3] [%] | inhibition [7] [%] | also measured
1 | CS(=O)(=O)c1ccc(-c2cc3c(cc2CN2CCCCC2)OCO3)cc1 | 0 | 0 | 30 |  | 
2 | CS(=O)(=O)c1ccc(-c2cc3c(cc2C(=O)c2ccccc2)OCO3)cc1 | 10 | 0 | 90 |  | inhibition [4]: 75%; inhibition [5]: 25%; inhibition [6]: 65%
3 | Cc1ccc(F)c(Cc2cc3c(cc2-c2ccc(S(C)(=O)=O)cc2)OCO3)c1 |  |  |  | 40 | 
4 | O=S(=O)(CF)c1ccc(-c2cc3c(cc2Cc2ccccc2)OCO3)cc1 | 25 | 50 | 50 |  | 
5 | CS(=O)(=O)c1ccc(-c2cc3c(cc2C(=O)c2cccnc2)OCO3)cc1 | 0 | 20 | 20 |  | 
6 | CS(=O)(=O)c1ccc(-c2cc3c(cc2Cc2ccc(F)cc2)OCO3)cc1 | 10 |  | 0 |  | inhibition [8]: 10%
7 | Cc1ccc(F)c(C(=O)c2cc3c(cc2-c2ccc(S(C)(=O)=O)cc2)OCO3)c1 |  |  |  | 90 | 
8 | COc1cccc(Cc2cc3c(cc2-c2ccc(S(C)(=O)=O)cc2)OCO3)c1 |  |  |  | 35 | 
9 | CS(=O)(=O)c1ccc(-c2cc3c(cc2CN2CCCCC2=O)OCO3)cc1 | 20 | 70 | 90 | 50 | 
10 | CS(=O)(=O)c1ccc(-c2cc3c(cc2C(=O)c2ccccc2F)OCO3)cc1 |  |  |  | 70 | 
11 | CCOC(=O)C1CCN(Cc2cc3c(cc2-c2ccc(S(C)(=O)=O)cc2)OCO3)CC1 | 20 | 0 | 20 |  | 
12 | CS(=O)(=O)c1ccc(-c2cc3c(cc2CN2CCCC(CO)C2)OCO3)cc1 (centres undefined) | 20 | 0 | 30 |  | 
13 | CS(=O)(=O)c1ccc(-c2cc3c(cc2Cc2cc(F)cc(F)c2)OCCO3)cc1 |  |  |  |  | inhibition [9]: 70%; inhibition [10]: 40%
14 | CS(=O)(=O)c1ccc(-c2cc3c(cc2C(=O)c2cccc(Cl)c2)OCO3)cc1 |  |  |  | 90 | 
15 | CS(=O)(=O)c1ccc(-c2cc3c(cc2CC2CCCC2)OCO3)cc1 | 40 |  | 70 |  | inhibition [8]: 20%
16 | CCOC(=O)C1CCCN(Cc2cc3c(cc2-c2ccc(S(C)(=O)=O)cc2)OCO3)C1 (centres undefined) | 40 | 10 | 40 |  | 
17 | CS(=O)(=O)c1ccc(-c2cc3c(cc2C=C2CCCCCC2)OCO3)cc1 | 100 |  | 100 | 35 | inhibition [8]: 0%; IC50 [11]: 200 nM; IC50 [12]: > 100000 nM
18 | CS(=O)(=O)c1ccc(-c2ccccc2Cc2cccc(F)c2)cc1 |  |  |  |  | inhibition [9]: 35%
19 | CS(=O)(=O)c1ccc(-c2cc3c(cc2C(=O)N2CCCCC2)OCO3)cc1 | 20 | 15 | 40 |  | 
20 | CS(=O)(=O)c1ccc(-c2cc3c(cc2CC2CCCCC2)OCO3)cc1 | 100 | 0 | 100 | 50 | 
21 | Cc1cccc(Cc2cc3c(cc2-c2ccc(S(C)(=O)=O)cc2)OCO3)c1 |  |  |  | 10 | 
22 | CS(=O)(=O)c1ccc(-c2cc3c(cc2C(O)c2ccccc2)OCO3)cc1 (centres undefined) | 0 | 0 | 0 |  | 
